Experiments:
Details in all cases: stereoisomer not certain
OR6A2 (Homo sapiens) = OR6A2 (Homo sapiens) (UniProt O95222)
In short: (§1)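 Assay methods differ from source to source, frequently being transient luciferase assays in mammalian cell lines. For each receptor–molecule pair, the label responsive (active) applies when the original authors judged the measured signal statistically different from baseline, and non-responsive (inactive) applies otherwise.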

OR6A2 I50V = system: OR6A2 I50V
In short: as §1

OR6B1 (Homo sapiens) = OR6B1 (Homo sapiens) (UniProt O95007)
Sequence of OR6B1 (Homo sapiens) (O95007 whole entry): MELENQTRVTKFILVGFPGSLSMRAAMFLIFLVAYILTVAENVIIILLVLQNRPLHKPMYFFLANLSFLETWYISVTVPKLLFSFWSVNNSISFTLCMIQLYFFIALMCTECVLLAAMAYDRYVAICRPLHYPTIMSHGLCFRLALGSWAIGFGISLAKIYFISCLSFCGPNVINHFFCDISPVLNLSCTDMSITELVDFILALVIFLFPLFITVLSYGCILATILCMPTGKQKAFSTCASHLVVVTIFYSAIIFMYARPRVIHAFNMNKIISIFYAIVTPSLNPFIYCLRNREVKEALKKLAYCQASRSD
In short: as §1

OR6B2 (Homo sapiens) = OR6B2 (Homo sapiens) (UniProt Q6IFH4)
Sequence of OR6B2 (Homo sapiens) (Q6IFH4 whole entry): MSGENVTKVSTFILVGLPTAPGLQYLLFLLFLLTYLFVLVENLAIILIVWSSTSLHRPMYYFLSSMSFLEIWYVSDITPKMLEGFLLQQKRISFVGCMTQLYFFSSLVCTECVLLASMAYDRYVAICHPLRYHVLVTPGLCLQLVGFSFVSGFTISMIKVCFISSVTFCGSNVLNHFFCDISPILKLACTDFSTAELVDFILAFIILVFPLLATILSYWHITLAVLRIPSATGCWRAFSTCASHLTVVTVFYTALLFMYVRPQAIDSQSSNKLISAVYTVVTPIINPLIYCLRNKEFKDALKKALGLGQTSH
In short: as §1

OR6B2 R122C C179R = system: OR6B2 R122C C179R
In short: as §1

OR6B3 (Homo sapiens) = OR6B3 (Homo sapiens) (UniProt Q8NGW1)
Sequence of OR6B3 (Homo sapiens) (Q8NGW1 whole entry): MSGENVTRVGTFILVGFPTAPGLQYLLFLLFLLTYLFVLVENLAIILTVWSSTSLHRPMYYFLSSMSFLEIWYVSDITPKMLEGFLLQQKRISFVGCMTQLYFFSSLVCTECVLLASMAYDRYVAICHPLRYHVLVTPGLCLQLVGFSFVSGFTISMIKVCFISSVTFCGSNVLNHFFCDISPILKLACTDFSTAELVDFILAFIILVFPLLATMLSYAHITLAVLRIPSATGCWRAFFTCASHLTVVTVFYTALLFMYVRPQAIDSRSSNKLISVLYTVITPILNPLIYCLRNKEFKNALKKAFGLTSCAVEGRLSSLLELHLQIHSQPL
In short: as §1

OR6B3 T48I R131C = system: OR6B3 T48I R131C
In short: as §1

OR6C1 (Homo sapiens) = OR6C1 (Homo sapiens) (UniProt Q96RD1)
Sequence of OR6C1 (Homo sapiens) (Q96RD1 whole entry): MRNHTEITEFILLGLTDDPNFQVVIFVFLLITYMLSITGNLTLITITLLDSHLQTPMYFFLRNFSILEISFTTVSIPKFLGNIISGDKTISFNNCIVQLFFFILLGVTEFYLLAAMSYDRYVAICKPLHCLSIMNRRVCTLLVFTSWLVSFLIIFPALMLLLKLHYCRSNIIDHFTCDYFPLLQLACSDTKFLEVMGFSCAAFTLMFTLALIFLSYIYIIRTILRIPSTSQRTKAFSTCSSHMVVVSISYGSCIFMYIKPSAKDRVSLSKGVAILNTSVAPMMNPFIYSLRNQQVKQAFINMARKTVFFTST
In short: as §1

OR6C1 C130Y H165D V246I = system: OR6C1 C130Y H165D V246I
In short: as §1

OR6C2 (Homo sapiens) = OR6C2 (Homo sapiens) (UniProt Q9NZP2)
Sequence of OR6C2 (Homo sapiens) (Q9NZP2 whole entry): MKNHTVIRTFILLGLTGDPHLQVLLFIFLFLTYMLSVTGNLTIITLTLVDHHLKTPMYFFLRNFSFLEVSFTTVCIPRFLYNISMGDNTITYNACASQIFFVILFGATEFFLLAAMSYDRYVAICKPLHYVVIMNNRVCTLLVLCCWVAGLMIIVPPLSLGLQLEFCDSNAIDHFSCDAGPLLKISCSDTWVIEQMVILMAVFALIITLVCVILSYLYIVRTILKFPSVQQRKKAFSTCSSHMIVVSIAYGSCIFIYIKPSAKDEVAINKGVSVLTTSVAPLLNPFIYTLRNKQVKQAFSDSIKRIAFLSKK
In short: as §1

OR6C3 (Homo sapiens) = OR6C3 (Homo sapiens) (UniProt Q9NZP0)
Sequence of OR6C3 (Homo sapiens) (Q9NZP0 whole entry): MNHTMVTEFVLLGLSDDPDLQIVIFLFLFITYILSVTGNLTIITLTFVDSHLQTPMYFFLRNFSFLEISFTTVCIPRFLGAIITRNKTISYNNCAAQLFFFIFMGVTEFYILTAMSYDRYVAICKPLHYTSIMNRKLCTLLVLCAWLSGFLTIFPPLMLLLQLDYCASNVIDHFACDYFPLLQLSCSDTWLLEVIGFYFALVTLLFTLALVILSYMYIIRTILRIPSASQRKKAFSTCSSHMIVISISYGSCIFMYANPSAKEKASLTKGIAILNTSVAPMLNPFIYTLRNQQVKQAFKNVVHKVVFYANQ
In short: as §1

OR6C4 (Homo sapiens) = OR6C4 (Homo sapiens) (UniProt Q8NGE1)
Sequence of OR6C4 (Homo sapiens) (Q8NGE1 whole entry): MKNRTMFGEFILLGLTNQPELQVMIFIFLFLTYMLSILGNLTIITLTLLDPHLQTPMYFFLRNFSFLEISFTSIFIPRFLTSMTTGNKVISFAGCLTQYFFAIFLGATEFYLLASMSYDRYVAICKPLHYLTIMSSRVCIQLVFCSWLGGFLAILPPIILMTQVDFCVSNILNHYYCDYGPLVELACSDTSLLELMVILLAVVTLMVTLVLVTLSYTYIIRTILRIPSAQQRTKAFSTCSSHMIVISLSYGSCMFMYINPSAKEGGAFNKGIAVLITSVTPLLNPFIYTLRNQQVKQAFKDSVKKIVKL
In short: as §1

OR6C4 = system: OR6C4
Sequence of OR6C4 (as listed by the source): as the sequence (Q8NGE1 whole entry) above, with I37V counted along it
In short: as §1

OR6C6 (Homo sapiens) = OR6C6 (Homo sapiens) (UniProt A6NF89)
Sequence of OR6C6 (Homo sapiens) (A6NF89 whole entry): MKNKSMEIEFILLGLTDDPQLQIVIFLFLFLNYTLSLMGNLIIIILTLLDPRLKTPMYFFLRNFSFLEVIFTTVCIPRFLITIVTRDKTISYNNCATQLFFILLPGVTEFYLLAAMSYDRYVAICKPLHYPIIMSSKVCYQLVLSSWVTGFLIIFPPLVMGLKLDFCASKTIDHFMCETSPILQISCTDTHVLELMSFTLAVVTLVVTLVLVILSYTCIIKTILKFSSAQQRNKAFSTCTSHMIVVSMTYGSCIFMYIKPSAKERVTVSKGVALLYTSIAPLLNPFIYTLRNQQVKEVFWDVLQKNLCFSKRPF
In short: as §1

OR6C6 M6I = system: OR6C6 M6I
Sequence of OR6C6 M6I (as listed by the source): as the sequence (A6NF89 whole entry) above, with M6I counted along it
In short: as §1

OR6C65 (Homo sapiens) = OR6C65 (Homo sapiens) (UniProt A6NJZ3)
Sequence of OR6C65 (Homo sapiens) (A6NJZ3 whole entry): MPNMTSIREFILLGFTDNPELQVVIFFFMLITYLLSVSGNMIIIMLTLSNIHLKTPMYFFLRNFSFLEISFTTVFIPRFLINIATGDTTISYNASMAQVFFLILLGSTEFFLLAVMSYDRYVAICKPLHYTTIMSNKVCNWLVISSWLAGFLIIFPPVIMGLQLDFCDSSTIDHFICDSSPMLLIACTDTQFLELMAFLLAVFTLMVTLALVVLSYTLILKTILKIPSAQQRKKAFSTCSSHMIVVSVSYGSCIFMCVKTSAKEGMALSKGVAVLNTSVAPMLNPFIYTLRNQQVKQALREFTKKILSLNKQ
In short: as §1

OR6C68 (Homo sapiens) = OR6C68 (Homo sapiens) (UniProt A6NDL8)
Sequence of OR6C68 (Homo sapiens) (A6NDL8 whole entry): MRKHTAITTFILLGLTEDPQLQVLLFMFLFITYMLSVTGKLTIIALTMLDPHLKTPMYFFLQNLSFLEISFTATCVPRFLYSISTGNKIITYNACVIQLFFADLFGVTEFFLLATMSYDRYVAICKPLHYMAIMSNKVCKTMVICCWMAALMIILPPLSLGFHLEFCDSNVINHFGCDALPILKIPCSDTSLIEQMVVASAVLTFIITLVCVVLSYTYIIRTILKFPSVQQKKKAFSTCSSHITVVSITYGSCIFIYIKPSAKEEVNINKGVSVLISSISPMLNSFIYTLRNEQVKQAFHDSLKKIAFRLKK
In short: as §1

OR6C70 (Homo sapiens) = OR6C70 (Homo sapiens) (UniProt A6NIJ9)
Sequence of OR6C70 (Homo sapiens) (A6NIJ9 whole entry): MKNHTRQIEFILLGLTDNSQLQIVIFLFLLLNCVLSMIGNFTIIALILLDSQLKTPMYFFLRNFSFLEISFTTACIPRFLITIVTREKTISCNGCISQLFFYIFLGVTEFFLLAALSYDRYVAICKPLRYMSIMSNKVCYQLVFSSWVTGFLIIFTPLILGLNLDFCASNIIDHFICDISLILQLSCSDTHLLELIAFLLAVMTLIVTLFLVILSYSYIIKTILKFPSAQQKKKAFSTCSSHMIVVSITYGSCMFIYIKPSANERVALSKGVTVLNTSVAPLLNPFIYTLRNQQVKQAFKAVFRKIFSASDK
In short: as §1

OR6C74 (Homo sapiens) = OR6C74 (Homo sapiens) (UniProt A6NCV1)
Sequence of OR6C74 (Homo sapiens) (A6NCV1 whole entry): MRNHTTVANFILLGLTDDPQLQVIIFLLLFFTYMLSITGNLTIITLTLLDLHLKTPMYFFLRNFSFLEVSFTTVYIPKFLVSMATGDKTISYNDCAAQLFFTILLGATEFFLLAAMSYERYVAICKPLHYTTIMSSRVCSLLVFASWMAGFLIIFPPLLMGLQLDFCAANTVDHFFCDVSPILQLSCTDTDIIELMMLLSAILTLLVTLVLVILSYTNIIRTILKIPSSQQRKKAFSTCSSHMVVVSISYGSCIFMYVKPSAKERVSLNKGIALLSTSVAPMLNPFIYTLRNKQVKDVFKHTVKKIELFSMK
In short: as §1

OR6C75 (Homo sapiens) = OR6C75 (Homo sapiens) (UniProt A6NL08)
Sequence of OR6C75 (Homo sapiens) (A6NL08 whole entry): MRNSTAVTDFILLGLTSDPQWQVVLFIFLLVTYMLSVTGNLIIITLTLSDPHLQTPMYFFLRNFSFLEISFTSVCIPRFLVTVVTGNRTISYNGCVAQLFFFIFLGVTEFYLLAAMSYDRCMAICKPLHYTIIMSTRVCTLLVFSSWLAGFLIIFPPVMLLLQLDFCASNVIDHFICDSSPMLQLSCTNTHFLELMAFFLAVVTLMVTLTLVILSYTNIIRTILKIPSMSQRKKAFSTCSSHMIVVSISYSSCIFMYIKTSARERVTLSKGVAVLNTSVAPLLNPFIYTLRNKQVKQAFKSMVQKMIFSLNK
In short: as §1

Measured: odorant receptor agonist call

Sequence of OR6A2 (Homo sapiens) (O95222 whole entry): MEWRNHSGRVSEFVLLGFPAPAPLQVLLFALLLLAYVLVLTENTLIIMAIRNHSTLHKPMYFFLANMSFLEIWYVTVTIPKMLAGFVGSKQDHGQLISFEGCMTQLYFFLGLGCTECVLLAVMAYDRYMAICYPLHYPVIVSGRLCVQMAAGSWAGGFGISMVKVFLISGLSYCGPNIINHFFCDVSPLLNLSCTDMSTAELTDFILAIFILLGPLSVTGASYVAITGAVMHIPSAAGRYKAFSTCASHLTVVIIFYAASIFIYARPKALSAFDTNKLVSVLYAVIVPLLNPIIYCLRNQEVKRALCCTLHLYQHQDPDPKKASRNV
Sequence of OR6A2 I50V (as listed by the source, stated change not applied): as the sequence (O95222 whole entry) above, with I50V counted along it

C=CCOC(=O)Cc1ccccc1
inactive: all assays above

Cc1c([N+](=O)[O-])c(C)c([N+](=O)[O-])c(C(C)(C)C)c1[N+](=O)[O-]
not listed: OR6A2 I50V | OR6B2 R122C C179R | OR6B3 T48I R131C | OR6C1 C130Y H165D V246I | OR6C4 | OR6C6 M6I
inactive: all other assays above

From the M2OR odorant receptor database
